Consider 5 molecules from ChEMBL document CHEMBL1275351, “Novel spirotetracyclic zwitterionic dual H(1)/5-HT(2A) receptor antagonists for the treatment of sleep disorders” (J Med Chem, 2010).

Bounds are passed on as bounds.

Data set [1] concerns the target T1, 5-hydroxytryptamine receptor 2C (Homo sapiens, UniProt P28335).
T1 sequence (P28335 whole entry): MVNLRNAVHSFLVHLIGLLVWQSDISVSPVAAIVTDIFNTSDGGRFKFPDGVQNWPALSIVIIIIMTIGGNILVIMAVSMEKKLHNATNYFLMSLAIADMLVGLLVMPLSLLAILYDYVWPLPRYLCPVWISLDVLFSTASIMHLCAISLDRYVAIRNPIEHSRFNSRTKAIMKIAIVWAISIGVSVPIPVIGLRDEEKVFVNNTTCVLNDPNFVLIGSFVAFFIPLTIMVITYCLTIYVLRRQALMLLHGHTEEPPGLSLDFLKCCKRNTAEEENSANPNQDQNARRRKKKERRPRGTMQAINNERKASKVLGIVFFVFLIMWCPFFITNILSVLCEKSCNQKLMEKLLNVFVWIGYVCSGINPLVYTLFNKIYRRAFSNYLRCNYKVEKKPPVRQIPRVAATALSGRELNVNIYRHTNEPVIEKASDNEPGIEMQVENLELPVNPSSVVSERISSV
In words: Antagonist activity at human 5HT2C receptor expressed in human SH-SY5Y cells by FLIPR assay. It is filed as functional, cell-based.

The target in data set [2] is 5-hydroxytryptamine receptor 2A (Homo sapiens, UniProt P28223). In words: Antagonist activity at human 5HT2A receptor expressed in HEK cells assessed as inhibition of intracellular calcium accumulation by aequorin assay. It is filed as functional, cell-based, HEK293.
Sequence of 5-hydroxytryptamine receptor 2A (Homo sapiens, UniProt P28223) (P28223 whole entry): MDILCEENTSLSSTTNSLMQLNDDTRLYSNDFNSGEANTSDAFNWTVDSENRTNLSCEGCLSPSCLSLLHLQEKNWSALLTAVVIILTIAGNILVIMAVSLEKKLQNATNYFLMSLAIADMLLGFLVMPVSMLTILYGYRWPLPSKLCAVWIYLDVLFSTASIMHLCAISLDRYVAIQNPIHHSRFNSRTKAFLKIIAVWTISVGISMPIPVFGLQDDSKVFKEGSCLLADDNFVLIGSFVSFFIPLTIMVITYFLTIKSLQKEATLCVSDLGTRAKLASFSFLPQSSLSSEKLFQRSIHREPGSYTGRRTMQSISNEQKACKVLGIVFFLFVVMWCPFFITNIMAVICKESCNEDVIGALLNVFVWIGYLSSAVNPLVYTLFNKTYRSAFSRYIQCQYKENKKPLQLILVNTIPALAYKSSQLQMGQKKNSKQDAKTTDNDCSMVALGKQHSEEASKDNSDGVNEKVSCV
For the next data set, the target named is Cytochrome P450 3A4 (Homo sapiens, UniProt P08684). In words: Inhibition of human CYP3A4 transfected in bactosome expression system by spectrofluorimetry. It is filed as ADME. A digest of the protocol: (§1)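 Recombinant human CYP Bactosomes (0.1 mg/mL) in 50 mM phosphate buffer, pH 7.4. Compound at 0.1-10 μM was preincubated with fluorogenic substrate for 10 min at 37 °C, and the reaction was started with an NADPH regenerating system. Metabolite fluorescence was followed for 10 min. Substrates: 1A2 ethoxyresorufin 0.5 μM; 2C9 FCA 50 μM; 2C19 BMC 10 μM; 2D6 MMC 10 μM; 3A4 DEF 1 μM or 7-BQ 25 μM. Run in triplicate.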
Sequence of Cytochrome P450 3A4 (P08684 whole entry): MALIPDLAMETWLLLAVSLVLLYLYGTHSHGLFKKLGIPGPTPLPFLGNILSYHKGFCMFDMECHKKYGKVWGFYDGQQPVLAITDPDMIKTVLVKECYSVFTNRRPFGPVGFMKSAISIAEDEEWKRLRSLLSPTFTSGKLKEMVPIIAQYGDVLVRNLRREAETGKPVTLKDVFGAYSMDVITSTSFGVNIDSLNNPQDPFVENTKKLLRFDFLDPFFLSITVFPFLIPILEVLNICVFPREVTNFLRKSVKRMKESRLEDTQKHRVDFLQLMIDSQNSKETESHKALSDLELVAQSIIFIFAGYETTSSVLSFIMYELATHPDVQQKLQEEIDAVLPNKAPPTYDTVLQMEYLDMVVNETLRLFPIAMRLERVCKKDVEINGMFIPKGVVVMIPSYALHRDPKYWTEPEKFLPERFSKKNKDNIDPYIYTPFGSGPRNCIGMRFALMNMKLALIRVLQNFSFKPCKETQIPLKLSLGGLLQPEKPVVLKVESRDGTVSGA

Data set [3] can be described thus: Blood clearance in Sprague-Dawley rat at 0.5 mg/kg, iv and 1 mg/kg, po. Format: ADME, organism-based. The settings on record: whole blood. In short, it runs like this: (§2)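 Male Sprague-Dawley rats, cassette dosing. Compounds were given as an iv bolus and as an oral suspension. Blood samples were taken at intervals up to 24 h, processed by protein precipitation and analysed by HPLC-MS/MS.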

In another data set the target is T2, Cytochrome P450 1A2 (Homo sapiens, UniProt P05177).
T2 sequence (P05177 whole entry): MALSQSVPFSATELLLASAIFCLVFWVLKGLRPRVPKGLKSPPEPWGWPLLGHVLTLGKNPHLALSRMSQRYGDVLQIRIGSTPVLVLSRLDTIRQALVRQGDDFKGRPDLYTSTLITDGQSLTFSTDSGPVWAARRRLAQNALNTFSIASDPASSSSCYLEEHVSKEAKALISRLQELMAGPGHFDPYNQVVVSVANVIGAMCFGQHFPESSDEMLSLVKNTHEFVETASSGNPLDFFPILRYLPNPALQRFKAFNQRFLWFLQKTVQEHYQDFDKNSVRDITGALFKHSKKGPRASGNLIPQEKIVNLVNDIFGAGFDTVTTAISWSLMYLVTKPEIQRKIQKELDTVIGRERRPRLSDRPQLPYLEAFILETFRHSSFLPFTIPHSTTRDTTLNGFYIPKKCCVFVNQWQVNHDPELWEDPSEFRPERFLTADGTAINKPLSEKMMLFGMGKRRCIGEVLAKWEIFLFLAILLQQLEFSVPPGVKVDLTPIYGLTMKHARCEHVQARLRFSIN
In words: Inhibition of human CYP1A2 transfected in bactosome expression system by spectrofluorimetry. Format: ADME. A digest of the protocol: as §1

Data set [4] in a line: Volume of distribution at steady state in Sprague-Dawley rat at 0.5 mg/kg, iv and 1 mg/kg, po. Format: ADME, organism-based. To be noted: in vivo, read-out: Vdss. A digest of the protocol: as §2
In data set [5] the target is 5-hydroxytryptamine receptor 2B (Homo sapiens, UniProt P41595). In words: Antagonist activity at human 5HT2B receptor expressed in human SH-SY5Y cells by FLIPR assay.
Sequence of 5-hydroxytryptamine receptor 2B (P41595 whole entry): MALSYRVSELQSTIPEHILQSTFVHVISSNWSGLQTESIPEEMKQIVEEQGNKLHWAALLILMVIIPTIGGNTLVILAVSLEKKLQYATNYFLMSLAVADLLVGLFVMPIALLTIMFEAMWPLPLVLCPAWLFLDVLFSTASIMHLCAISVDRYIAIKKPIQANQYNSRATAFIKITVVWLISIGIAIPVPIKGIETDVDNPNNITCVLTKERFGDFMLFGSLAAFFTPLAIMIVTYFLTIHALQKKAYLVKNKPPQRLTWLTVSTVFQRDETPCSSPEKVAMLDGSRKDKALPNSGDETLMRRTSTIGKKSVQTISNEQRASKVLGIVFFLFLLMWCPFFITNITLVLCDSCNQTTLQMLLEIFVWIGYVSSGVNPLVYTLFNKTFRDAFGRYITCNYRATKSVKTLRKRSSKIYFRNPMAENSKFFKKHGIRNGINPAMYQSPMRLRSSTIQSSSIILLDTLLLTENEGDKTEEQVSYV
Data set [6] has as its target Histamine H1 receptor (Rattus norvegicus, UniProt P31390). In words: Displacement of [3H]pyrilamine from histamine H1 receptor in Sprague-Dawley rat cortical membrane by liquid scintillation counting. A digest of the protocol:
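Cerebral cortex membranes from male Sprague-Dawley rats (200-250 g), 150 μg/well. Incubated with 0.6 nM [3H]pyrilamine in 50 mM HEPES, pH 7.4, for 2 h at room temperature. Filtered on PEI-soaked GF/B and counted by scintillation. Nonspecific binding with 10 μM cetirizine. Ki by Cheng-Prusoff; mean of two experiments in duplicate.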
In general terms: Displacement assays read how much labelled ligand stays bound in the presence of the test substance.

Data set [7] in a line: Half life in Sprague-Dawley rat at 0.5 mg/kg, iv and 1 mg/kg, po. The settings on record: in vivo. Format: ADME, organism-based. A digest of the protocol: as §2
Data set [8] deals with Histamine H1 receptor (Homo sapiens, UniProt P35367). In words: Antagonist activity against human histamine H1 receptor expressed in CHO cells by FLIPR assay. Format: functional, cell-based.
Sequence of Histamine H1 receptor (Homo sapiens, UniProt P35367) (P35367 whole entry): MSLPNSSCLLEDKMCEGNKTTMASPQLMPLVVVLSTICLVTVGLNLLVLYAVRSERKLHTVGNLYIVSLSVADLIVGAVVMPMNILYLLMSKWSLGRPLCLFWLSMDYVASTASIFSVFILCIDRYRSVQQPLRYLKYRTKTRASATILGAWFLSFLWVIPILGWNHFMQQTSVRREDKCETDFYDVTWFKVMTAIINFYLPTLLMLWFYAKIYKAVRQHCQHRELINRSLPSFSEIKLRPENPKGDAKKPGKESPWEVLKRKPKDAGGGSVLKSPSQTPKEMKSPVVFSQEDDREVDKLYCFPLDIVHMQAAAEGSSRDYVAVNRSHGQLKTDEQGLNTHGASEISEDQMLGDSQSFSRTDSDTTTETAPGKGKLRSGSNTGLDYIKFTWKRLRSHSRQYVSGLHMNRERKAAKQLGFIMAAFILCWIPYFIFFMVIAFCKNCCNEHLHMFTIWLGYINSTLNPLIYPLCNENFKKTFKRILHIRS
The target in data set [9] is 5-hydroxytryptamine receptor 2A (Rattus norvegicus, UniProt P14842). In words: Displacement of [3H]ketanserin from 5HT2A receptor in Sprague-Dawley rat cortical membrane by liquid scintillation counting. A digest of the protocol:
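Cerebral cortex membranes from male Sprague-Dawley rats (200-250 g), 50 μg/well. Incubated with 1 nM [3H]ketanserin in 50 mM Tris-HCl, 10 mM MgCl2, pH 7.4, for 1 h at 37 °C with shaking. Filtered on PEI-soaked GF/B and counted by scintillation. Nonspecific binding with 10 μM mianserin. Ki by Cheng-Prusoff; mean of two experiments in duplicate.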

The next data set has as its target Cytochrome P450 2C19 (Homo sapiens, UniProt P33261). Briefly: Inhibition of human CYP2C19 transfected in bactosome expression system by spectrofluorimetry. It is filed as ADME. A digest of the protocol:
as §1

The next data set deals with Cytochrome P450 2D6 (Homo sapiens, UniProt P10635). In words: Inhibition of human CYP2D6 transfected in bactosome expression system by spectrofluorimetry. Format: ADME. A digest of the protocol: as §1
Sequence of Cytochrome P450 2D6 (P10635 whole entry): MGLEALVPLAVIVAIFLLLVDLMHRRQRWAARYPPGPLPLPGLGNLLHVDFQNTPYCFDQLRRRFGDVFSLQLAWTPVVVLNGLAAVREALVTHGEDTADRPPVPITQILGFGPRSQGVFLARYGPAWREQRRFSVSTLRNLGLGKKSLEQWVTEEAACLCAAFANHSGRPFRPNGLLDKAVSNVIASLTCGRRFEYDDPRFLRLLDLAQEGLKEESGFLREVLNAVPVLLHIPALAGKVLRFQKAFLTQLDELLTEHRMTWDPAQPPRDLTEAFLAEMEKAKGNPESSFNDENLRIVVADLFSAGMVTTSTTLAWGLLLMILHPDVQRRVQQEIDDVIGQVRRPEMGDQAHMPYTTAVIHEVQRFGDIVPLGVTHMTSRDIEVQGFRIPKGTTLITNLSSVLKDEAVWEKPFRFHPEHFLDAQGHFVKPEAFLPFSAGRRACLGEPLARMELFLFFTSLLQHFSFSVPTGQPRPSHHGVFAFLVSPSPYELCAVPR
The nature of data set [10]: Fraction unbound in rat blood. Format: ADME, tissue-based.
For data set [11], the target named is Voltage-gated inwardly rectifying potassium channel KCNH2 (Homo sapiens, UniProt Q12809). In words: Displacement of [3H]dofetilide from human ERG by scintillation proximity assay.
A short description of data set [12]: Oral bioavailability in Sprague-Dawley rat at 1 mg/kg. Format: ADME, organism-based. The settings on record: in vivo. A digest of the protocol:
as §2

A short description of data set [13]: Ratio of drug level in brain to blood in Sprague-Dawley rat at 0.5 mg/kg, iv and 1 mg/kg, po. Format: ADME, organism-based. To be noted: read-out: BBR. In short, it runs like this:
(§3)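 Male Sprague-Dawley rats, cassette dosing, iv bolus or oral suspension. Blood and brain levels were measured by protein precipitation and HPLC-MS/MS. Brain:blood ratio was taken from AUC0-8h after oral dosing, or at 1 h after iv dosing for one compound.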

The target of a further data set is Cytochrome P450 2C9 (Homo sapiens, UniProt P11712). In words: Inhibition of human CYP2C9 transfected in bactosome expression system by spectrofluorimetry. Format: ADME. A digest of the protocol: as §1
Sequence of Cytochrome P450 2C9 (P11712 whole entry): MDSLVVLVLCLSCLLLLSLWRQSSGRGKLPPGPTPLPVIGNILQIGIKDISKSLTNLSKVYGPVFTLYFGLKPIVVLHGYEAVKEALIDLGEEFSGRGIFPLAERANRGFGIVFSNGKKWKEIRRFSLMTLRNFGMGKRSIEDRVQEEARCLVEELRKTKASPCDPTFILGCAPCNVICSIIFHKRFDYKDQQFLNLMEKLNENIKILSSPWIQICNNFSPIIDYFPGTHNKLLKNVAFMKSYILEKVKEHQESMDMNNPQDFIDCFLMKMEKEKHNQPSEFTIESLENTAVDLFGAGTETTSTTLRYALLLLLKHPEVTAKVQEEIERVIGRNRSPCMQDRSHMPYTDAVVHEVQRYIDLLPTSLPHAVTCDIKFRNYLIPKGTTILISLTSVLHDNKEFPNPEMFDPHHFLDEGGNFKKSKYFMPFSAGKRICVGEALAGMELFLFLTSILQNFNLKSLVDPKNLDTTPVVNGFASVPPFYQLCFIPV
Data set [14] can be described thus: Fraction unbound in rat brain. Format: ADME, tissue-based.
The nature of data set [15]: Volume of distribution at steady state in Sprague-Dawley rat at 1 mg/kg, iv and 3 mg/kg, po. It is filed as ADME, organism-based. The settings on record: in vivo, read-out: Vdss. In short, it runs like this:
as §2

Data set [16] can be described thus: Half life in Sprague-Dawley rat at 1 mg/kg, iv and 3 mg/kg, po. It is filed as ADME, organism-based. The settings on record: in vivo. A digest of the protocol:
as §2

A short description of data set [17]: Oral bioavailability in Sprague-Dawley rat at 3 mg/kg. Format: ADME, organism-based. The settings on record: in vivo. In short, it runs like this:
as §2

The nature of data set [18]: Ratio of drug level in brain to blood in Sprague-Dawley rat at 1 mg/kg, iv and 3 mg/kg, po. Format: ADME, organism-based. The settings on record: read-out: BBR. In short, it runs like this:
as §3

Data set [19] in a line: Blood clearance in Sprague-Dawley rat at 1 mg/kg, iv and 3 mg/kg, po. It is filed as ADME, organism-based. To be noted: whole blood. A digest of the protocol:
as §2

A short description of data set [20]: Selectivity ratio of pKi for human alpha1A adrenergic receptor to pKi for human Alpha-1B adrenergic receptor.

Sequence of Histamine H1 receptor (Rattus norvegicus, UniProt P31390) (P31390 whole entry): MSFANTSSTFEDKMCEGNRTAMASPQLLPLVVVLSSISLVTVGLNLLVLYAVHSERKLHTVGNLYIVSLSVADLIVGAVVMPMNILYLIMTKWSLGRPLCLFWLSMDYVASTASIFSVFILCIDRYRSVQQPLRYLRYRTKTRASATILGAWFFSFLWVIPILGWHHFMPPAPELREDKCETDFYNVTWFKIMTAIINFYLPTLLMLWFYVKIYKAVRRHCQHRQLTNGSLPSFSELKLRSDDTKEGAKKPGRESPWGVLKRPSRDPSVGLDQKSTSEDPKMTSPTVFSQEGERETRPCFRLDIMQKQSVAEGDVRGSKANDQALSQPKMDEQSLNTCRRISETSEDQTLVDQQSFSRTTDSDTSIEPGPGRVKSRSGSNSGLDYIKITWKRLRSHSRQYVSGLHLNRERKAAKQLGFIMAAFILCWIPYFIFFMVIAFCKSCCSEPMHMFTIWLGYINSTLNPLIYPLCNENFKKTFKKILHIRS
Sequence of 5-hydroxytryptamine receptor 2A (Rattus norvegicus, UniProt P14842) (P14842 whole entry): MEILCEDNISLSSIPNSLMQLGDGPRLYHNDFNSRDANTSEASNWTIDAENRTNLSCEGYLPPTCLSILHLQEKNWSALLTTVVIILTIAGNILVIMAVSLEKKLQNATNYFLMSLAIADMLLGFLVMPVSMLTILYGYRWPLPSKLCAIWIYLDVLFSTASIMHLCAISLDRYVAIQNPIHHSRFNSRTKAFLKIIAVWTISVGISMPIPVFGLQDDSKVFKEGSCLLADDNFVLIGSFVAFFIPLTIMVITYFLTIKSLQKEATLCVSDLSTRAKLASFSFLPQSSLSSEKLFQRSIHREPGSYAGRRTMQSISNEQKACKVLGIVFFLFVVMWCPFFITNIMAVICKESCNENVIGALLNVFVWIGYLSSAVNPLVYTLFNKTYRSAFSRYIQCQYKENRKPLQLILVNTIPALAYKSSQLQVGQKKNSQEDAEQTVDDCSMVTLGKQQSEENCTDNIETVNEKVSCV
Sequence of Cytochrome P450 2C19 (P33261 whole entry): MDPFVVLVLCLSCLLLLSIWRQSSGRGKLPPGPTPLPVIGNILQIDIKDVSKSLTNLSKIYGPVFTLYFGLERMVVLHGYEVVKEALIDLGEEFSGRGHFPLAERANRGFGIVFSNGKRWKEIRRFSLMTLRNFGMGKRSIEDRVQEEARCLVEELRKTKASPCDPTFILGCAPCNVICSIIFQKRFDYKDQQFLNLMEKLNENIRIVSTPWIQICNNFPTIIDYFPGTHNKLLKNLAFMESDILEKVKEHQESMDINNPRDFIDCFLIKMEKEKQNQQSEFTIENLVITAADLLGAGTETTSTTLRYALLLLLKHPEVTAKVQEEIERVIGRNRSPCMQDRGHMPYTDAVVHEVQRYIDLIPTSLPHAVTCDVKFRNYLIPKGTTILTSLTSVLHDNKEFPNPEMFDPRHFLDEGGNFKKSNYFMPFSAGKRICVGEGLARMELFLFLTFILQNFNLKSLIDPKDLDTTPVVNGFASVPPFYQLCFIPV

The term Ki denotes the equilibrium dissociation constant of an inhibitor or competing ligand from its target. Usually IC50 stands for the concentration that gives 50% inhibition. A low value points to inhibition by little substance. One may read the half-life as the time needed for the level to fall by half in the phase considered. A high value points to slow loss. As usually defined, the fraction unbound is the share of the substance not bound to proteins or other matrix. Low values mean extensive binding, high ones weak binding. The bioavailability is the share of a dose that reaches the circulation, judged against a reference dose that is usually intravenous. Lower therefore signals little systemic uptake. For the molecule `O=C(O)[C@]12C[C@H]1CN(C1CC[C@]3(Cc4ccccc4Cc4ccccc43)C1)C2` (stereo partly drawn), the Ki in data set [1] was 0.0631 µM; in [2] it was 0.0316 µM; in data set [5], 0.398 µM; on Histamine H1 receptor [6] it was 0.00537 µM; at Histamine H1 receptor [8], 0.0316 µM; in [9], 0.0692 µM. In addition, the concentration for half-maximal inhibition (IC50) at Cytochrome P450 3A4 is over 10 µM; at Cytochrome P450 1A2, over 10 µM; at Cytochrome P450 2C19, over 10 µM; against Cytochrome P450 2D6 it was over 10 µM; in data set [11], over 39.8 µM; against Cytochrome P450 2C9 it was over 10 µM. Moreover, in data set [3], the clearance stood at 5 mL/min/kg. For the same molecule, in [4], the Vd stood at 2.4 L/kg. Further, in [7], the half-life is 5.3 h. In addition, the fraction unbound in data set [10] worked out at 0.08; in data set [14], 0.023. For the same molecule, the bioavailability in [12] came to 62%. Besides, in [13], the Kp turned out to be 2.2.
As for `O=C(O)C1=CCN(C2CCC3(Cc4ccccc4Oc4ccccc43)C2)CC1` (stereo not drawn), the Ki in data set [1] is 1 µM; in data set [2] it was 0.0251 µM; in data set [5], over 2 µM; at Histamine H1 receptor [6] it was 0.02 µM; at Histamine H1 receptor [8], 0.0501 µM; in data set [9] it was 0.105 µM. The Vd in [15] worked out at 2.7 L/kg. Besides, the 50% inhibitory concentration (IC50) on Cytochrome P450 3A4, against Cytochrome P450 1A2, on Cytochrome P450 2C19, against Cytochrome P450 2D6 and at Cytochrome P450 2C9 was over 10 µM each time. Moreover, the half-life in data set [16] is 3 h. In data set [17], this molecule yielded a bioavailability of 37%. Besides, the fraction unbound in data set [10] was found to be 0.103; in data set [14], 0.027. In addition, the Kp in data set [18] turned out to be 1.8. Further, the clearance in [19] was determined as 16 mL/min/kg.
Turning to `O=C(O)C1(F)CCN(C2CC[C@]3(Cc4ccccc4Cc4ccccc43)C2)CC1` (stereo partly drawn), the Ki in [1] was 1 µM; in data set [2], 0.0501 µM; in data set [5], over 2 µM; on Histamine H1 receptor [6], 0.0123 µM; at Histamine H1 receptor [8] it was 0.0398 µM; in data set [9], 0.355 µM. The Vd in data set [15] was 3.8 L/kg. The 50% inhibitory concentration (IC50) at Cytochrome P450 3A4 was over 10 µM; at Cytochrome P450 1A2, over 10 µM; at Cytochrome P450 2C19 it was over 10 µM; on Cytochrome P450 2D6, over 10 µM; in data set [11], over 39.8 µM; against Cytochrome P450 2C9 it was over 10 µM. This molecule also gave a half-life in data set [16] of 1.2 h. The same molecule showed a bioavailability in data set [17] of 22%. The fraction unbound is 0.084 in data set [10] and 0.02 in data set [14]. The Kp in [18] worked out at 0.1. In data set [19], this molecule showed a clearance of 61 mL/min/kg.
In general, pKi refers to the negative decadic logarithm of the Ki, by convention in mol/L. Regarding `CN(C)C1CC[C@]2(Cc3ccccc3Cc3ccccc32)C1` (stereo partly drawn), the inhibition constant Ki was 0.00794 µM in data set [1], 0.0126 µM in [2], 0.0158 µM in data set [5] and 0.00398 µM on Histamine H1 receptor [8]. The negative-log Ki (pKi) in data set [20] is under 6.
On to `O=C(O)C1=CCCN(C2CC[C@]3(Cc4ccccc4Cc4ccccc43)C2)C1` (single isomer, unassigned; stereoisomer 1), for which the Ki in data set [1] is 0.158 µM; in data set [2], 0.126 µM; at Histamine H1 receptor [6], 0.00871 µM; on Histamine H1 receptor [8], 0.0251 µM; in [9], 0.117 µM. Moreover, the Vd in data set [15] came to 0.4 L/kg. In addition, the IC50 against Cytochrome P450 3A4, on Cytochrome P450 1A2, at Cytochrome P450 2C19, at Cytochrome P450 2D6 and against Cytochrome P450 2C9 was over 10 µM in each case. Also, the half-life in data set [16] was 2.4 h. In data set [17], this molecule came in with a bioavailability of 80%. The values for the fraction unbound in [10] and in [14] were 0.024 and 0.03, respectively. Moreover, the Kp in [18] came out at 0.1. Besides, the clearance in data set [19] was determined as 2 mL/min/kg.
